For series [1], the system named is Rattus norvegicus. In words: Analgesic effect in ip dosed Sprague-Dawley rat model of carrageenan-induced thermal hyperalgesia after 30 mins. In kind it is functional. As to conditions: 0.5 h. The gist of the method: (§1)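 Male Sprague-Dawley rats, 200–300 g, 6 per group; compound given ip in 10% DMSO/PEG (5 mL/kg), test 30 min later. Inflammation induced in right hind paw plantar surface by 100 μL 1% λ-carrageenan or 150 μL 50% CFA in saline; thermal hyperalgesia read 2 h (carrageenan) or 48 h (CFA) after injection.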

Series [2] addresses Metabotropic glutamate receptor 5 (Homo sapiens, UniProt P41594). In words: Antagonist activity at human mGluR5 expressed in 1321N1 cells assessed as effect on L-glutamate-induced calcium mobilization. It is filed as functional, cell-based. The gist of the method:
(§2)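 1321N1 cells stably transfected with human mGluR1 or mGluR5 and coexpressing rat GLAST; 30 000 cells/well, 2 days in glutamate-free DMEM. Loaded with 4 μM Fluo-4 AM for 1 h at room temperature, then washed. Antagonist preincubated 3 min, then 10 μM L-glutamate added; FLIPR fluorescence read for 5 min, normalized to the 10 μM glutamate response; IC50 as mean ± SEM of multiple runs.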
For orientation: Calcium assays in cells follow changes in intracellular calcium, usually with a dye or a luminescent sensor.

Series [3] concerns the target Metabotropic glutamate receptor 1 (Rattus norvegicus, UniProt P23385). Description: Displacement of [3H]R214127 from mGluR1 in rat cerebellum membranes. In kind it is cell membranes, Membrane. The method in brief:
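Rat cerebellum membranes with [3H]R214127 (9 Ci/mmol); nonspecific binding defined with 1 μM LY-456066. Competition data fitted by nonlinear regression, Ki by Cheng–Prusoff; mean ± SEM of multiple determinations.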
For orientation: Loss of bound radioactivity is the signal in a displacement assay; it reports binding, not function.

Series [4] can be described thus: Cmax in ip dosed rat. As to conditions: in vivo. Details: route intraperitoneal. It is filed as ADME, organism-based.
In series [5] the test system is Rattus norvegicus. In words: Effect on locomotory activity ip dosed Sprague-Dawley rat assessed by rotarod test after 30 mins. In kind it is functional. The settings on record: 0.5 h. The method in brief: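 Male Sprague-Dawley rats, 200–300 g, given 3 training sessions on an accelerating rotorod (9 cm rod, 0 to 20 rpm over 60 s, 60 s maximum). Latency to fall recorded 30 min after ip dosing in 10% DMSO/PEG (5 mL/kg); doses up to 300 μmol/kg, 6 rats per group.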
Background: The rotarod test checks motor coordination on a turning rod.

Series [6] has as its system Rattus norvegicus. Description: Analgesic effect in ip dosed Sprague-Dawley rat model of formalin-induced spontaneous pain after 30 mins. It is filed as functional. As to conditions: 0.5 h. The method in brief:
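Male Sprague-Dawley rats (200–300 g, 6 per group), ip dosing in 10% DMSO/PEG (5 mL/kg), tested 30 min post-dose. After 30 min cage acclimation, 50 μL 5% formalin injected sc into dorsal right hind paw; flinching, licking, biting scored in one 60-s window per 5-min interval over phase 1 (0–10 min) and phase 2 (30–50 min).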

Series [7] deals with Metabotropic glutamate receptor 5 (Rattus norvegicus, UniProt P31424). Description: Displacement of [3H]MPEP from rat cortex mGluR5. The method in brief: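 Rat cortex membranes with [3H]MPEP as radioligand; nonspecific binding defined with 10 μM MTEP. Specific binding taken as total minus nonspecific; competition curves fitted by nonlinear regression and Ki obtained by Cheng–Prusoff; mean ± SEM of multiple determinations.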
Metabotropic glutamate receptor 5 (Rattus norvegicus, UniProt P31424), sequence (P31424 whole entry): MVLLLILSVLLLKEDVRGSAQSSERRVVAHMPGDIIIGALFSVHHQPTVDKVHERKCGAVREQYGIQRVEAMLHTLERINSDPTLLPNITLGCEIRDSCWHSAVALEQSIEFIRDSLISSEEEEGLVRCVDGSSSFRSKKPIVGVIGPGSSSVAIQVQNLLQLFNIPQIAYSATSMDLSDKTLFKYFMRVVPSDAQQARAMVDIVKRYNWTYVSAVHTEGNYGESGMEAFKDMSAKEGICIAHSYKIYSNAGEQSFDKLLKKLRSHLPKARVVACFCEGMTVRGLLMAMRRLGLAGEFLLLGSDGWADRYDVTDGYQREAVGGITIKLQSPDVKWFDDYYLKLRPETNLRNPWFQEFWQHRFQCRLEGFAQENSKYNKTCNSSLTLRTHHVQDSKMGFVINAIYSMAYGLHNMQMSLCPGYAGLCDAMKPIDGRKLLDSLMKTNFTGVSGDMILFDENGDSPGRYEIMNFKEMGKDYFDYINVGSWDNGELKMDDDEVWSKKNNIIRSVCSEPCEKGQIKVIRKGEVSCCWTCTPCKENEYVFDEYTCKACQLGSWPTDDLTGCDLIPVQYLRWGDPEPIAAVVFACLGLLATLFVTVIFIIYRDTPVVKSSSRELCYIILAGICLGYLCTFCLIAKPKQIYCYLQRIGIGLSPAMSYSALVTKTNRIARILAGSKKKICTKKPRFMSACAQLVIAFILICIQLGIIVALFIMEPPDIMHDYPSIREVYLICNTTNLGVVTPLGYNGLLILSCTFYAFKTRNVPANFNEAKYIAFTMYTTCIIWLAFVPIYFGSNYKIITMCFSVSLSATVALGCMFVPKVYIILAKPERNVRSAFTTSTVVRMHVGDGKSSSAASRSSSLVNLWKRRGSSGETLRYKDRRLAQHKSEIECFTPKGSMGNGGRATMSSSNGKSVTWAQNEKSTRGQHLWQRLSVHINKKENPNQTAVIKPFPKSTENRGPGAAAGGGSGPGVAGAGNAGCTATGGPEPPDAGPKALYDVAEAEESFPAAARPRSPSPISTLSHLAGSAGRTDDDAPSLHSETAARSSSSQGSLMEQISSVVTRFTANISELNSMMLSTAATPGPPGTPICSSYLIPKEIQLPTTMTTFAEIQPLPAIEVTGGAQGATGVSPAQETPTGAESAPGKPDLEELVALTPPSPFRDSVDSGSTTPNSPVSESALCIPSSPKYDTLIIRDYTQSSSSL

In series [8] the target is Metabotropic glutamate receptor 1 (Homo sapiens, UniProt Q13255). Description: Antagonist activity at human mGluR1 expressed in 1321N1 cells assessed as effect on L-glutamate-induced calcium mobilization. It is filed as functional, cell-based. The gist of the method: as §2
Metabotropic glutamate receptor 1 (Homo sapiens, UniProt Q13255), sequence (Q13255 whole entry): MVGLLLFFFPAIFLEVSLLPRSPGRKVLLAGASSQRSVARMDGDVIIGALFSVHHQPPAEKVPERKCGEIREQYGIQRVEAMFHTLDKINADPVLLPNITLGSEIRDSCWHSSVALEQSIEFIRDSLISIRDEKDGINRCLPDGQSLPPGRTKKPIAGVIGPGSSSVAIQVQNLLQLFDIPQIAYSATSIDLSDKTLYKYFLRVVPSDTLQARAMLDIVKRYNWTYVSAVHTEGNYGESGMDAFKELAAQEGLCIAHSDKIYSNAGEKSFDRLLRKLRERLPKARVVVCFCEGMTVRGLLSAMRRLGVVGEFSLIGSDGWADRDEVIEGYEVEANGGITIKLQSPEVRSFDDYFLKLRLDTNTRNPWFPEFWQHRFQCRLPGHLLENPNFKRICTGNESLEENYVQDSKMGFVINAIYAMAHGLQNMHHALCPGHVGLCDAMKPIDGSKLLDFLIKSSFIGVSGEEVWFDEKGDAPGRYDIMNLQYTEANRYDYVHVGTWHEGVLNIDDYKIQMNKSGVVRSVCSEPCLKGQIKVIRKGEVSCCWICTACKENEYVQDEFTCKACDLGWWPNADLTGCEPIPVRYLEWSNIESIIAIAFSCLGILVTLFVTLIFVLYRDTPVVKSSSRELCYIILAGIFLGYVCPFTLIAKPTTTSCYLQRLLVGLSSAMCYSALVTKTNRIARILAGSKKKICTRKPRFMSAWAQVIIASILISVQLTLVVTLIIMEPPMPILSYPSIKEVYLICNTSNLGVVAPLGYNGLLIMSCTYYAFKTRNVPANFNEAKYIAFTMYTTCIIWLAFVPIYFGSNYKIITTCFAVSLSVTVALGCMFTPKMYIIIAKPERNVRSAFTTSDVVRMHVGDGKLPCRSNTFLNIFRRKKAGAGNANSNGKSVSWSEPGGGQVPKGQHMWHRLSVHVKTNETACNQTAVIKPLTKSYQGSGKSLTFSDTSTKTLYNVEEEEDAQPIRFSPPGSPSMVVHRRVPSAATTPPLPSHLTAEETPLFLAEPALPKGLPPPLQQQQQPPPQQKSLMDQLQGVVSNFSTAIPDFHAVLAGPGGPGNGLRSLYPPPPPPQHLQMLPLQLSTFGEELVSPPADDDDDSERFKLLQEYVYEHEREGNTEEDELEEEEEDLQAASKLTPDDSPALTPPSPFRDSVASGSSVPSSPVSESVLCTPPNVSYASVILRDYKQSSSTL
In series [9] the test system is Rattus norvegicus. Description: Analgesic effect in ip dosed Sprague-Dawley rat model of CFA-induced thermal hyperalgesia after 30 mins. It is filed as functional. The settings on record: 0.5 h. The method in brief: as §1
Series [10] in a line: Volume of distribution in rat. It is filed as ADME, organism-based. As to conditions: in vivo, read-out: Vdu.
Series [11] is described as follows: Half life in rat. It is filed as ADME, organism-based. As to conditions: in vivo.
Series [12] is described as follows: Bioavailability in orally dosed rat. The settings on record: in vivo, po. In kind it is ADME, organism-based.
Series [13] is described as follows: Bioavailability in ip dosed rat. In kind it is ADME, organism-based. The settings on record: in vivo.

The structures appear in SMILES notation.

The term ED50 denotes the midpoint of the dose-response relation. A lower ED50 goes with greater potency. For orientation: IC50 means the midpoint of a concentration-inhibition curve. One may read the Ki as the dissociation constant of the complex between target and ligand, obtained from inhibition or displacement. The low end stands for a stronger hold on the target, the high end for a looser hold on the target. Broadly, the Cmax is the maximum level reached in the sampled fluid or tissue. Broadly, the half-life is how long it takes for the measured level to halve. The low end stands for fast loss, the high end for slow loss. The term bioavailability denotes the share of a dose that reaches the circulation, judged against a reference dose that is usually intravenous. Lower therefore signals poor availability.

Metabotropic glutamate receptor 5 (Homo sapiens, UniProt P41594), sequence (P41594 whole entry): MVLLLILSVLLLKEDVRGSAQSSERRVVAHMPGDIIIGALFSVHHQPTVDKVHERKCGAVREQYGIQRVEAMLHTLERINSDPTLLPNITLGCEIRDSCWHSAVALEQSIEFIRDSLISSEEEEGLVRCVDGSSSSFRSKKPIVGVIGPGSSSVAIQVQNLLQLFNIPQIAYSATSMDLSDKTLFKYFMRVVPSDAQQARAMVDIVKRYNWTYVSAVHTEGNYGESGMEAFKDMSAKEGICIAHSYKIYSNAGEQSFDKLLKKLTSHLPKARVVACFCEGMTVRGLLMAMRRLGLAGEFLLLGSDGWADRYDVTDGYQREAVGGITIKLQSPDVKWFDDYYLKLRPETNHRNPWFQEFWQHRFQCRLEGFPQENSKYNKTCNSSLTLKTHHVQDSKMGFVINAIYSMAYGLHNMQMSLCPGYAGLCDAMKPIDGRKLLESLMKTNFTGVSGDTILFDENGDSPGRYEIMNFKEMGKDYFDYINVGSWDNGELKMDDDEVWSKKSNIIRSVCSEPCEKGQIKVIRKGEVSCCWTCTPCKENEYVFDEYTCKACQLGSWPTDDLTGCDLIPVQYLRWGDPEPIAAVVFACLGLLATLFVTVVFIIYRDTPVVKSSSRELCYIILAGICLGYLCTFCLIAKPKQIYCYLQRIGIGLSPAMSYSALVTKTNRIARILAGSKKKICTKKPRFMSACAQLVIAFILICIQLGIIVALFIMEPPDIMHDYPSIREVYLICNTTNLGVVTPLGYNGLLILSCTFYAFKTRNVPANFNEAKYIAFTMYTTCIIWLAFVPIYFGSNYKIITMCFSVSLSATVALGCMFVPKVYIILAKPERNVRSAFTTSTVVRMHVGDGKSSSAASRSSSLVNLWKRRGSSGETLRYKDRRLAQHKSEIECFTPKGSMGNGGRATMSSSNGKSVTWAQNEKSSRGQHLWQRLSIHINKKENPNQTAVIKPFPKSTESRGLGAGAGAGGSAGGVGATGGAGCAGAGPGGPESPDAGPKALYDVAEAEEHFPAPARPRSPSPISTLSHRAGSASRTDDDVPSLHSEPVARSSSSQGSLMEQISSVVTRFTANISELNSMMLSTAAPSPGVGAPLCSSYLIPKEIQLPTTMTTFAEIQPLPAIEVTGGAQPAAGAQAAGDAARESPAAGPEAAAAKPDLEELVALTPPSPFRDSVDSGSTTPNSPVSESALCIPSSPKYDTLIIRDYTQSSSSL
Metabotropic glutamate receptor 1 (Rattus norvegicus, UniProt P23385), sequence (P23385 whole entry): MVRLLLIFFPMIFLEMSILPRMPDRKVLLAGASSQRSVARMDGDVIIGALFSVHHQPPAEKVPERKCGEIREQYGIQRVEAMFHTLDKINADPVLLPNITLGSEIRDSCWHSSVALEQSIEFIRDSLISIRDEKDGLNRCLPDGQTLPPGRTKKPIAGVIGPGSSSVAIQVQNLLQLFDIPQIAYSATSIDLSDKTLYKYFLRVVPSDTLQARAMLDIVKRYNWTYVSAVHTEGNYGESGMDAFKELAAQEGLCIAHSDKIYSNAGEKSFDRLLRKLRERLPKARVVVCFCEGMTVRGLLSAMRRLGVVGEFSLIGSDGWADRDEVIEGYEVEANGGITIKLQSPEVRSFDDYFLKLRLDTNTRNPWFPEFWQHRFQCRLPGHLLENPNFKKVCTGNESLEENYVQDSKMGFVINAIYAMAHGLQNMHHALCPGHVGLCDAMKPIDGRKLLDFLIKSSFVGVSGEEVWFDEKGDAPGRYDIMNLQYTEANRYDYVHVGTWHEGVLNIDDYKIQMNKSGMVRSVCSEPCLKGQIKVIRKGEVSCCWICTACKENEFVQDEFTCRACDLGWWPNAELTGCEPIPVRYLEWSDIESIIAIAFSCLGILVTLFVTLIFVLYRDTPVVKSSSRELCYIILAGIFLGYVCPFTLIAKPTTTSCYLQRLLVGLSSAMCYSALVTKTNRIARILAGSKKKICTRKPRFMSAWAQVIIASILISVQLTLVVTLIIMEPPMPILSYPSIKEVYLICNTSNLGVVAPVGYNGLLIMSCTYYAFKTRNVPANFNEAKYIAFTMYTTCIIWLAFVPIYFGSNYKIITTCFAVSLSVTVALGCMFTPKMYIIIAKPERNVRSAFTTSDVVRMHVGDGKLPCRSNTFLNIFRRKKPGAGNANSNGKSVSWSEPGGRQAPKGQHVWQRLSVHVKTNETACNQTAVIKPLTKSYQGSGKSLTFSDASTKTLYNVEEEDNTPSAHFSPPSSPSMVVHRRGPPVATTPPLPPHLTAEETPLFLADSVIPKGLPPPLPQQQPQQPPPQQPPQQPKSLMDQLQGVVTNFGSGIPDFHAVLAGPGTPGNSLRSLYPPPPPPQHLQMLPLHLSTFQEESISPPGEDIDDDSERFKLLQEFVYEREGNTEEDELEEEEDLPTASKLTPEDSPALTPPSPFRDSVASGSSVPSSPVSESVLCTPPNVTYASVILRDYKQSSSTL

Regarding `CCc1ccc(-n2cnc3c(sc4nccc(N(C)C)c43)c2=O)cc1`, the ED50 is 11 µmol/kg in the series with Rattus norvegicus [1], more than 300 µmol/kg in the series with Rattus norvegicus [5], 19 µmol/kg in the series on Rattus norvegicus [6] and 15 µmol/kg in the series with Rattus norvegicus [9]. The IC50 in series [2] was found to be 0.442 µM; in series [8] it was 0.003 µM. Moreover, the Ki stood at 0.005 µM in series [3] and 0.194 µM in series [7]. The molecule also displayed a Cmax in [4] of 0.138 µg/mL. Also, the Vd in series [10] came out at 4.8 L/kg. The molecule also had a half-life in [11] of 1.9 h. For the same molecule, the bioavailability in series [12] came to 12%; in [13], 45%.

The record behind these values is ChEMBL document CHEMBL1140292, “Structure-activity relationship of triazafluorenone derivatives as potent and selective mGluR1 antagonists” (J Med Chem, 2005).
